In ChEMBL document CHEMBL3046809, “Plant tissue distribution and chemical inactivation of six carnation viruses” (Crop Prot, 2007):
Activity calls are given as the source filed them. The calls are words filed in the database; no cut-off is given here.

Experiments:
Format in all cases: functional, organism-based
[1] = test system: Carnation vein mottle virus; assay: Antiviral activity against Carnation vein mottle virus infected compound-treated sap in Saponaria vaccaria at 3% incubated for 60 secs prior to inoculation measured after 6 weeks in green house conditions by non-isotopic molecular hybridisation assay
How it was run: (§1)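 Infected leaves ground in 30 mM phosphate buffer pH 7.0 with 0.5% PVP (1 g/5 ml) and clarified. Sap mixed 1:1 with chemical solution for 60 s; listed concentrations are final, after extract dilution. Buffer-only sap served as control. Treated sap rub-inoculated with carborundum onto three S. vaccaria cv. 'Pink Beauty' plants. Plants held in a greenhouse up to 6 weeks; infection scored by non-isotopic hybridisation.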

[2] = test system: Carnation etched ring virus; assay: Antiviral activity against Carnation etched ring virus infected compound-treated sap in Saponaria vaccaria at 3% incubated for 60 secs prior to inoculation measured after 6 weeks in green house conditions by non-isotopic molecular hybridisation assay; how it was run: as §1
[3] = test system: Carnation Italian ringspot virus; assay: Antiviral activity against Carnation Italian ringspot virus infected as compound-treated sap in Saponaria vaccaria at 3% incubated for 60 secs prior to inoculation measured after 6 weeks in green house conditions by non-isotopic molecular hybridisation assay; how it was run: as §1
[4] = test system: Carnation ringspot virus; assay: Antiviral activity against Carnation ringspot virus infected compound-treated sap in Saponaria vaccaria at 7% incubated for 60 secs prior to inoculation measured after 6 weeks in green house conditions by non-isotopic molecular hybridisation assay; how it was run: as §1
[5] = test system: Carnation Italian ringspot virus; assay: Antiviral activity against Carnation Italian ringspot virus infected as compound-treated sap in Saponaria vaccaria at 5% incubated for 60 secs prior to inoculation measured after 6 weeks in green house conditions by non-isotopic molecular hybridisation assay; how it was run: as §1
[6] = test system: Carnation mottle virus; assay: Antiviral activity against Carnation mottle virus infected compound-treated sap in Saponaria vaccaria at 3% incubated for 60 secs prior to inoculation measured after 6 weeks in green house conditions by non-isotopic molecular hybridisation assay; how it was run: as §1
[7] = test system: Carnation latent virus; assay: Antiviral activity against Carnation latent virus infected compound-treated sap in Saponaria vaccaria at 7% incubated for 60 secs prior to inoculation measured after 6 weeks in green house conditions by non-isotopic molecular hybridisation assay; how it was run: as §1
[8] = test system: Carnation vein mottle virus; assay: Antiviral activity against Carnation vein mottle virus infected compound-treated sap in Saponaria vaccaria at 5% incubated for 60 secs prior to inoculation measured after 6 weeks in green house conditions by non-isotopic molecular hybridisation assay; how it was run: as §1
[9] = test system: Carnation latent virus; assay: Antiviral activity against Carnation latent virus infected compound-treated sap in Saponaria vaccaria at 5% incubated for 60 secs prior to inoculation measured after 6 weeks in green house conditions by non-isotopic molecular hybridisation assay; how it was run: as §1
[10] = test system: Carnation mottle virus; assay: Antiviral activity against Carnation mottle virus infected compound-treated sap in Saponaria vaccaria at 5% incubated for 60 secs prior to inoculation measured after 6 weeks in green house conditions by non-isotopic molecular hybridisation assay; how it was run: as §1
[11] = test system: Carnation ringspot virus; assay: Antiviral activity against Carnation ringspot virus infected compound-treated sap in Saponaria vaccaria at 5% incubated for 60 secs prior to inoculation measured after 6 weeks in green house conditions by non-isotopic molecular hybridisation assay; how it was run: as §1
[12] = test system: Carnation mottle virus; assay: Antiviral activity against Carnation mottle virus infected compound-treated sap in Saponaria vaccaria at 7% incubated for 60 secs prior to inoculation measured after 6 weeks in green house conditions by non-isotopic molecular hybridisation assay; how it was run: as §1
[13] = test system: Carnation ringspot virus; assay: Antiviral activity against Carnation ringspot virus infected compound-treated sap in Saponaria vaccaria at 3% incubated for 60 secs prior to inoculation measured after 6 weeks in green house conditions by non-isotopic molecular hybridisation assay; how it was run: as §1
[14] = test system: Carnation latent virus; assay: Antiviral activity against Carnation latent virus infected compound-treated sap in Saponaria vaccaria at 3% incubated for 60 secs prior to inoculation measured after 6 weeks in green house conditions by non-isotopic molecular hybridisation assay; how it was run: as §1
[15] = test system: Carnation etched ring virus; assay: Antiviral activity against Carnation etched ring virus infected compound-treated sap in Saponaria vaccaria at 7% incubated for 60 secs prior to inoculation measured after 6 weeks in green house conditions by non-isotopic molecular hybridisation assay; how it was run: as §1
[16] = test system: Carnation vein mottle virus; assay: Antiviral activity against Carnation vein mottle virus infected compound-treated sap in Saponaria vaccaria at 7% incubated for 60 secs prior to inoculation measured after 6 weeks in green house conditions by non-isotopic molecular hybridisation assay; how it was run: as §1
[17] = test system: Carnation etched ring virus; assay: Antiviral activity against Carnation etched ring virus infected compound-treated sap in Saponaria vaccaria at 5% incubated for 60 secs prior to inoculation measured after 6 weeks in green house conditions by non-isotopic molecular hybridisation assay; how it was run: as §1
[18] = test system: Carnation Italian ringspot virus; assay: Antiviral activity against Carnation Italian ringspot virus infected compound-treated sap in Saponaria vaccaria at 7% incubated for 60 secs prior to inoculation measured after 6 weeks in green house conditions by non-isotopic molecular hybridisation assay; how it was run: as §1

| SMILES | Activity [1] | Activity [2] | Activity [3] | Activity [4] | Activity [5] | Activity [6] | Activity [7] | Activity [8] | Activity [9] | Activity [10] | Activity [11] | Activity [12] | Activity [13] | Activity [14] | Activity [15] | Activity [16] | Activity [17] | Activity [18] |
| --- | --- | --- | --- | --- | --- | --- | --- | --- | --- | --- | --- | --- | --- | --- | --- | --- | --- | --- |
| OCl | Active | Active | inactive | Active | Active | inactive | Active | Active | Active | inactive | inactive | Active | inactive | Active | Active | Active | Active | Active |
| O=P([O-])([O-])O.[Na+].[Na+] | – | – | – | – | inactive | – | – | Active | inactive | inactive | inactive | – | – | – | – | – | inactive | – |
